Experimental data taken from ChEMBL document CHEMBL5058577, “EUbOPEN Chemogenomics Library 2 (Multiplex)” (2022).

System: Fibroblast
Assay: Multiplex assay against human fibroblast
Assay type: toxicity, cell-based
How it was run: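 Cells were classed with CellPathfinder machine-learning gating, first as Hoechst high-intensity objects or normal cells, then (normal cells) as healthy, pyknosed or fragmented nuclei, and finally (pyknosed cells) as mitotic or apoptotic. Staining of live cells at seeding used Hoechst33342, BioTracker Green Microtubule Cytoskeleton Dye, MitoTracker Red and Annexin V Alexa Fluor 680, with imaging on a CQ1 microscope at 37°C and 5% CO2 after compound addition. Tubulin, mitochondrial-mass and membrane-permeability phenotypes are per cents of healthy-nucleus cells.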

[1] = 12 h, 1 µM, compound concentration 1 uM, replicate 1
[2] = 12 h, 1 µM, compound concentration 1 uM, replicate 2
[3] = 12 h, 10 µM, compound concentration 10 uM, replicate 1
[4] = 12 h, 10 µM, compound concentration 10 uM, replicate 2
[5] = 24 h, 1 µM, compound concentration 1 uM, replicate 1
[6] = 24 h, 1 µM, compound concentration 1 uM, replicate 2
[7] = 24 h, 10 µM, compound concentration 10 uM, replicate 1
[8] = 24 h, 10 µM, compound concentration 10 uM, replicate 2
[9] = 48 h, 1 µM, compound concentration 1 uM, replicate 1
[10] = 48 h, 1 µM, compound concentration 1 uM, replicate 2
[11] = 48 h, 10 µM, compound concentration 10 uM, replicate 1
[12] = 48 h, 10 µM, compound concentration 10 uM, replicate 2

CC(=O)NCCc1c(Cc2ccccc2)[nH]c2ccccc12 [LUZINDOLE]
Population Apoptotic (%) [1]: 41%
Population Fragmented Nuclei (%) [1]: 15%
Population Healthy Nuclei (%) [1]: 65%
Population Hoechst High Intensity Objects (%) [1]: 1%
Population Membrane Permeable-Phenotype (%) [1]: 2%
Population Mitochondria Different-Phenotype (%) [1]: 7%
Population Mitotic Cells (%) [1]: 58%
Population Normal (%) [1]: 98%
Population Pyknosed Nuclei (%) [1]: 18%
Population Tubulin-Different-Phenotype (%) [1]: 30%
Total Cell Count [1]: 129
Population Apoptotic (%) [2]: 40%
Population Fragmented Nuclei (%) [2]: 25%
Population Healthy Nuclei (%) [2]: 39%
Population Hoechst High Intensity Objects (%) [2]: 4%
Population Membrane Permeable-Phenotype (%) [2]: 9%
Population Mitochondria Different-Phenotype (%) [2]: 11%
Population Mitotic Cells (%) [2]: 59%
Population Normal (%) [2]: 95%
Population Pyknosed Nuclei (%) [2]: 34%
Population Tubulin-Different-Phenotype (%) [2]: 50%
Total Cell Count [2]: 134
Population Apoptotic (%) [3]: 19%
Population Fragmented Nuclei (%) [3]: 15%
Population Healthy Nuclei (%) [3]: 69%
Population Hoechst High Intensity Objects (%) [3]: 2%
Population Membrane Permeable-Phenotype (%) [3]: 2%
Population Mitochondria Different-Phenotype (%) [3]: 7%
Population Mitotic Cells (%) [3]: 80%
Population Normal (%) [3]: 97%
Population Pyknosed Nuclei (%) [3]: 15%
Population Tubulin-Different-Phenotype (%) [3]: 42%
Total Cell Count [3]: 140
Population Apoptotic (%) [4]: 21%
Population Fragmented Nuclei (%) [4]: 26%
Population Healthy Nuclei (%) [4]: 59%
Population Membrane Permeable-Phenotype (%) [4]: 13%
Population Mitochondria Different-Phenotype (%) [4]: 4%
Population Mitotic Cells (%) [4]: 78%
Population Pyknosed Nuclei (%) [4]: 13%
Population Tubulin-Different-Phenotype (%) [4]: 32%
Total Cell Count [4]: 105
Population Apoptotic (%) [5]: 54%
Population Fragmented Nuclei (%) [5]: 21%
Population Healthy Nuclei (%) [5]: 61%
Population Hoechst High Intensity Objects (%) [5]: 0%
Population Membrane Permeable-Phenotype (%) [5]: 0%
Population Mitochondria Different-Phenotype (%) [5]: 3%
Population Mitotic Cells (%) [5]: 45%
Population Normal (%) [5]: 99%
Population Pyknosed Nuclei (%) [5]: 16%
Population Tubulin-Different-Phenotype (%) [5]: 13%
Total Cell Count [5]: 134
Population Apoptotic (%) [6]: 45%
Population Fragmented Nuclei (%) [6]: 25%
Population Healthy Nuclei (%) [6]: 47%
Population Hoechst High Intensity Objects (%) [6]: 5%
Population Membrane Permeable-Phenotype (%) [6]: 8%
Population Mitochondria Different-Phenotype (%) [6]: 8%
Population Mitotic Cells (%) [6]: 54%
Population Normal (%) [6]: 94%
Population Pyknosed Nuclei (%) [6]: 26%
Population Tubulin-Different-Phenotype (%) [6]: 50%
Total Cell Count [6]: 137
Population Apoptotic (%) [7]: 47%
Population Fragmented Nuclei (%) [7]: 15%
Population Healthy Nuclei (%) [7]: 67%
Population Hoechst High Intensity Objects (%) [7]: 2%
Population Membrane Permeable-Phenotype (%) [7]: 1%
Population Mitochondria Different-Phenotype (%) [7]: 5%
Population Mitotic Cells (%) [7]: 52%
Population Normal (%) [7]: 97%
Population Pyknosed Nuclei (%) [7]: 17%
Population Tubulin-Different-Phenotype (%) [7]: 29%
Total Cell Count [7]: 138
Population Apoptotic (%) [8]: 23%
Population Fragmented Nuclei (%) [8]: 27%
Population Healthy Nuclei (%) [8]: 59%
Population Hoechst High Intensity Objects (%) [8]: 3%
Population Membrane Permeable-Phenotype (%) [8]: 5%
Population Mitochondria Different-Phenotype (%) [8]: 3%
Population Mitotic Cells (%) [8]: 76%
Population Normal (%) [8]: 96%
Population Pyknosed Nuclei (%) [8]: 12%
Population Tubulin-Different-Phenotype (%) [8]: 33%
Total Cell Count [8]: 105
Population Apoptotic (%) [9]: 75%
Population Fragmented Nuclei (%) [9]: 15%
Population Healthy Nuclei (%) [9]: 72%
Population Hoechst High Intensity Objects (%) [9]: 5%
Population Membrane Permeable-Phenotype (%) [9]: 2%
Population Mitochondria Different-Phenotype (%) [9]: 3%
Population Mitotic Cells (%) [9]: 25%
Population Normal (%) [9]: 94%
Population Pyknosed Nuclei (%) [9]: 12%
Population Tubulin-Different-Phenotype (%) [9]: 24%
Total Cell Count [9]: 134
Population Apoptotic (%) [10]: 39%
Population Fragmented Nuclei (%) [10]: 27%
Population Healthy Nuclei (%) [10]: 55%
Population Hoechst High Intensity Objects (%) [10]: 8%
Population Membrane Permeable-Phenotype (%) [10]: 9%
Population Mitochondria Different-Phenotype (%) [10]: 5%
Population Mitotic Cells (%) [10]: 60%
Population Normal (%) [10]: 91%
Population Pyknosed Nuclei (%) [10]: 16%
Population Tubulin-Different-Phenotype (%) [10]: 46%
Total Cell Count [10]: 149
Population Apoptotic (%) [11]: 80%
Population Fragmented Nuclei (%) [11]: 19%
Population Healthy Nuclei (%) [11]: 70%
Population Hoechst High Intensity Objects (%) [11]: 3%
Population Membrane Permeable-Phenotype (%) [11]: 0%
Population Mitochondria Different-Phenotype (%) [11]: 3%
Population Mitotic Cells (%) [11]: 20%
Population Normal (%) [11]: 96%
Population Pyknosed Nuclei (%) [11]: 10%
Population Tubulin-Different-Phenotype (%) [11]: 34%
Total Cell Count [11]: 147
Population Apoptotic (%) [12]: 54%
Population Fragmented Nuclei (%) [12]: 34%
Population Healthy Nuclei (%) [12]: 54%
Population Hoechst High Intensity Objects (%) [12]: 4%
Population Membrane Permeable-Phenotype (%) [12]: 3%
Population Mitotic Cells (%) [12]: 45%
Population Normal (%) [12]: 95%
Population Tubulin-Different-Phenotype (%) [12]: 50%
Total Cell Count [12]: 111
